Format in all cases: functional
The subject of one assay is A549. In words: Growth inhibition of human A549 cells at 1 uM after 48 hrs by SRB assay. Particulars: A549, 48 h, read-out: GI. The essentials:
(§1)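 Sulforhodamine B readout at 540 nm after 48 h exposure of cells seeded at 1×10⁵ cells/ml and pre-grown 24 h in RPMI-1640 with 10% fetal calf serum (37 °C, 5% CO2). Compounds diluted in medium from DMSO stocks.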

The next assay relates to Caco-2. The assay is described as follows: Growth inhibition of human Caco2 cells at 20 uM after 48 hrs by SRB assay. To be noted: Caco-2, 48 h, read-out: GI. The essentials: (§2)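 Cells grown in RPMI-1640 (2 mM glutamine, pH 7.4, 10% fetal calf serum, penicillin/streptomycin) at 37 °C, 5% CO2, 90% RH. Seeded as suspension of 1 x 10^5 cells/ml, grown 24 h, then test solutions (from DMSO stocks diluted in medium with gentamycin) added for 48 h. Fixed with TCA at 4 °C 1 h, SRB stained, dye dissolved in Tris-HCl pH 10.4, OD 540 nm. Percent growth inhibition computed versus untreated growth after blank subtraction.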
On the technique in general: The SRB assay estimates cell density from bound dye.

Another assay relates to THP-1. The assay is described as follows: Growth inhibition of human THP1 cells at 20 uM after 48 hrs by SRB assay. Particulars: THP-1, 48 h, read-out: GI. The essentials:
as §2

The test system of the next assay is PC-3. In words: Growth inhibition of human PC3 cells at 1 uM after 48 hrs by SRB assay. To be noted: PC-3, 48 h, read-out: GI. The essentials:
as §1

As to `CC(=O)O[C@H]1C(=O)[C@@]2(C)[C@H]([C@H](OC(=O)c3ccccc3)[C@]3(O)C[C@H](OC(=O)[C@H](O)[C@@H](NC(=O)c4ccccc4)c4ccccc4)C(C)=C1C3(C)C)[C@]1(OC(C)=O)CO[C@@H]1C[C@@H]2O` [PACLITAXEL], the inhibition of growth at 1 µM with A549 stood at 69%. Regarding `O=c1[nH]cc(F)c(=O)[nH]1` [FLUOROURACIL], the figures for the inhibition of growth at 20 µM in the assay on Caco-2 and in the assay with THP-1 were 68% and 70%, respectively. `CO[C@@]12[C@H](COC(N)=O)C3=C(C(=O)C(C)=C(N)C3=O)N1C[C@@H]1N[C@@H]12` [MITOMYCIN]: the inhibition of growth at 1 µM in the assay with PC-3 came out at 60%.

The values are drawn from ChEMBL document CHEMBL1926615, “1,2,3-Triazole tethered β-lactam-chalcone bifunctional hybrids: synthesis and anticancer evaluation” (Eur J Med Chem, 2012).
